# Compound activity from PubChem BioAssay.
# OX1R antag-1: human HCRTR1 antagonism. CHO/OX1R cells, Fluo-8 calcium fluorescence, orexin A. inhibition, % at 5 µM. AID 434989. O43613. actives 0.43% (n = 330,000);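 active means inhibition above its plate's threshold, mean inhibition of all tested compounds on the plate plus 3 SD, cut at about 37% in these data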;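 further: 0% = orexin A challenge wells and 100% = SB-334867-A antagonist wells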
# CHO parental Ca: signal in parental CHO cells, OX1R antagonist counter-screen | parental CHO-K1, ATP-induced calcium, Fluo-8 fluorescence | inhibition, % at 5.6 µM | actives 0.63% (n = 330,000) | AID 463079;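 active means inhibition above that plate's mean sample inhibition plus 3 SD, cut at about 26% in these data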;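 further: 0% = ATP-challenged DMSO wells and 100% = DMSO wells without ATP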
#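 Measured by: calcium-sensitive Fluo-8 fluorescence / Test system: CHO parental line / Controls: ATP-challenged DMSO wells low, unchallenged DMSO wells high / Measure: % inhibition / Compound: single nominal dose of 5.6 µM per compound / Replicates: single well per compound, no replicates / Reagent: ATP as calcium-mobilizing challenge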
# GalR3 antagonist: blocks the human galanin receptor 3; HEK293 GalR3-CNG cAMP membrane potential fluorescence; galR3 body fused to GalR1 C-terminus; inhibition, % at 3 µM; actives 0.44% (n = 360,000);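 active means inhibition above the screen-wide average plus 3 SD, cut at about 13% in these data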;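 further: forskolin and galanin both at EC90 stimulate the cells; cAMP rise reported by CNG channel membrane potential dye signal; 0% = forskolin plus galanin with DMSO and 100% = forskolin alone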
# Target sequence (O60755 1-299 limits assumed): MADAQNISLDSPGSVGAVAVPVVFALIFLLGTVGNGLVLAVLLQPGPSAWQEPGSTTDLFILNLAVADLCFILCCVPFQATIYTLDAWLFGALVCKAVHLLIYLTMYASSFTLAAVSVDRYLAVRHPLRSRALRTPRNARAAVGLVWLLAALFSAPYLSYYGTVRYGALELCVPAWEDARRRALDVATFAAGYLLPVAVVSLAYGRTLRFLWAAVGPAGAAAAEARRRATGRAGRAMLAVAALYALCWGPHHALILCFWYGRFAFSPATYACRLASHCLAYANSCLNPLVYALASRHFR
# GPR7 antag: antagonists of human GPR7 (neuropeptides B/W receptor 1). P48145. GPR7-expressing cells, fluorescence antagonist assay. inhibition, % at 4.4 µM. actives 1.1% (n = 290,000); in the data active means inhibition above about 16%, passing the limit was not always enough;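 further: cells stimulated with the agonist NPW; 0% = agonist with vehicle and 100% = vehicle without agonist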
# Target sequence (P48145 whole entry, looked up): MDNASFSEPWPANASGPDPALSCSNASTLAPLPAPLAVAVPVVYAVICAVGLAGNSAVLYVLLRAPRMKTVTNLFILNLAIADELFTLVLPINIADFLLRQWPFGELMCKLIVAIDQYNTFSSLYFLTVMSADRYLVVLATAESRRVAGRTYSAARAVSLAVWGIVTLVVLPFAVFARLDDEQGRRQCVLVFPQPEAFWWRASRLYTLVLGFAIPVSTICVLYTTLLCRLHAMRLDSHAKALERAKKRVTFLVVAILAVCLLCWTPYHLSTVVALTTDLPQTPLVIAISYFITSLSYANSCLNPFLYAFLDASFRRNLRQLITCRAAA
# OX1R antag-2: antagonists of human orexin 1 receptor (OX1R). O43613. OX1R-expressing cells, FRET antagonist read-out. inhibition, % at 6.6 µM. actives 1.8% (n = 330,000). AID 485270; in the data active means inhibition mostly above about 38%, no sharp cut-off; inactive means mostly below about 40%;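 further: 0% = agonist challenge alone and 100% = reference antagonist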
# GalR3 conf: confirmation of human galanin receptor 3 antagonists; HEK293 GalR3 CNG cAMP biosensor, membrane potential fluorescence; galR3 fused to GalR1 carboxy tail; challenged with forskolin and galanin at EC90; inhibition, % at 3 µM; AID 652245; shares compounds with GalR3 antagonist; actives 59% (n = 1,600);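 active means inhibition above the primary screen's cutoff, the mean inhibition of all screened compounds plus 3 SD, cut at about 13% in these data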;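 further: 0% = forskolin plus galanin and 100% = forskolin alone with DMSO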
# CNG parental: acts as nonspecific agonist in parental HEK-CNG cells. AID 652268. HEK293-CNG parental cells, cAMP membrane potential fluorescence; normalised: DMSO wells 0%, forskolin wells 100%. shares compounds with GalR3 antagonist. actives 10% (n = 1,600). activation, % at 3 µM; in the data active means activation above about 1.3%
# The depositor's hits bear a star; / = no result given. Shown are actives, neighbours in structure and some others; about 3.1% of the full set was active somewhere.
SMILES,OX1R antag-1,CHO parental Ca,GalR3 antagonist,GPR7 antag,OX1R antag-2,GalR3 conf,CNG parental
COc1ccc(/C=N/Nc2nnc(C)n2N)cc1OC,11,-3,9,-1,60,/,/
O=C(Cc1ccc(NC(=O)C2CCCN(C(=O)c3ccccc3)C2)cc1)Nc1cccc(C(=O)N2CCCC2)c1 (stereo not drawn),/,/,-4,/,/,/,/
CC(C)c1cccc(C(C)C)c1NC(=O)OC1CCCCC1,/,/,-8,/,/,/,/
CCOC(=O)c1ccc(Oc2cn[nH]c2-c2ccc(O)cc2O)cc1,7,9,17*,21,-1,9,4.4*
CCOC(=O)N[C@H](C(=O)N1CCC[C@H]1C(=O)NC1CCCC1)C1CCCCC1,/,/,-7,/,/,/,/
COCCNC(=O)C(c1ccc(O)cc1)N(Cc1ccccc1)C(=O)CCC(=O)Nc1ccccn1 (stereo not drawn),0,-4,-7,5,15,/,/
CS(=O)(=O)N1CCN(c2ccc([N+](=O)[O-])cc2C(F)(F)F)CC1,0,-11,18*,-11,31,14*,0
CN(C)c1ccc(/C=N/NC(=O)COc2ccccc2)cc1,-20,1,-4,-13,15,/,/
COC(=O)c1sc(N2C(=O)C(O)=C(C(=O)c3ccc(C)o3)C2c2ccc(OC)c(OC)c2)nc1C (stereo not drawn),/,/,36*,-23,/,7,0
O=C(Nc1cccc(N=Cc2cc(Br)cc(Br)c2O)c1)c1ccco1,-13,2,17*,0,4,14*,0
Cc1ccc(C(=O)N2CCN(C3c4cccc5cccc(c45)C3NS(=O)(=O)c3ccccc3)CC2)cc1 (stereo not drawn),-28,-28,-4,3,9,/,/
O=C1CCC(NC(=O)Cc2ccccc2)C(=O)N1 (stereo not drawn),/,/,1,/,/,/,/
COc1ccc(-c2cnc3c(NC=O)cc(-c4cccc(NS(C)(=O)=O)c4)cn23)cc1OC,/,/,59*,/,/,43*,0
O=c1cc(CCl)nc2sc3ccccc3n12,-10,-3,-3,-7,12,/,/
COc1ccccc1-c1cc(NC=O)c2ncc(-c3ccc(S(C)(=O)=O)cc3)n2c1,/,/,14*,/,/,30*,1
Cc1cc(C(=O)NC2CCCc3c2cnn3-c2ccc(C)c(C)c2)n(C)n1 (stereo not drawn),12,45*,99*,10,43,105*,0
FC(F)(F)c1ccccc1Cc1c(-c2ccco2)nc2c3ccccc3ccn12,/,/,19*,/,/,35*,1
COC(=O)CSc1nc(N)c(C#N)c(-c2ccc(O)cc2)c1C#N,-1,1,45*,-13,18,74*,1
COc1cc2c(cc1OC)-c1cc(NC3CCCCCCC3)nc(=O)n1CC2,-18,-28,47*,-17,23,57*,1.4*
Cc1nn(C)c(C)c1CN(C)S(=O)(=O)c1ccc2ccccc2c1,27,38*,110*,14,53*,116*,0
CC(C)C[C@H]1CN(CCCC[C@H]2CNC(=O)C(=O)N2CC2CCCCC2)C(=O)C(=O)N1CC1CCCCC1,/,/,-3,/,/,/,/
COc1ccc(COC(=O)C2=C(C)NC(=O)NC2c2cc(Br)c(O)c(OC)c2)cc1 (stereo not drawn),-29,-10,29*,-13,11,35*,0
Cn1c(=O)c2c(nc(NCC3CCCO3)n2Cc2ccccc2)n(C)c1=O (stereo not drawn),-25,-7,/,-5,3,5,0
CCOC(=O)C1(Cc2cccc(OC)c2)CCN(CCO)CC1,-23,-2,18*,-17,12,9,1
COc1cc2c(cc1OC)-c1cc(NC3CCCCC3)nc(=O)n1CC2,-22,-24,44*,-13,14,33*,0
SMILES,OX1R antag-1,CHO parental Ca,GalR3 antagonist,GPR7 antag,OX1R antag-2,GalR3 conf,CNG parental
CN(C(=O)c1ccc2c(c1)SC1=NS(=O)(=O)CCN12)C(c1ccccc1)c1ccccc1,-18,-13,31*,-8,12,30*,0
Cc1cc(C)c2c(=O)n3c(nc2c1)C(C)NC(=O)c1cccnc1-3 (stereo not drawn),/,/,-7,/,/,/,/
Cc1ccc(NS(=O)(=O)c2cc(Br)cnc2N)c(Cl)c1,-14,-21,-6,-2,13,/,/
CCOCCC(=O)Nc1ccc2c(c1)c(=O)n(C)n2CC=C(C)C,/,/,-7,/,/,/,/
COC(=O)[C@H](Cc1ccccc1)N1CC=CS1(=O)=O,/,/,-4,/,/,/,/
O=C(COC(=O)c1cccnc1)Nc1ccc2c(c1)OCO2,-2,-10,14*,1,4,-1,0
CCC(=O)N1CCC1(C)C(=O)Nc1ccc(C)c(C)c1 (stereo not drawn),/,/,-7,/,/,/,/
CC(=O)Nc1ccc(NC(=O)COc2c(C)cc(Br)cc2C)cc1,-26,-14,-6,-4,14,/,/
CCOC(=O)c1sc(NC(=O)c2cccc(S(=O)(=O)N(CC)CC)c2)cc1C,-16,-22,-4,-1,27,/,/
CC(=O)Oc1ccc2ccc3ccc(C(C)=O)cc3c2c1,/,/,-4,/,/,/,/
CC(=O)N1CCC(C(=O)Nc2cc(S(=O)(=O)N3CCCCC3)ccc2C)CC1,/,/,-7,/,/,/,/
O=C(C=C=Nc1ccccc1)C(=O)N=C=Cc1ccccc1,10,-6,18*,11,17,10,0
CC(=O)NNC(=S)NC(=O)c1ccc(C)cc1,6,2,-4,-5,21,/,/
CC1(C(=O)NS(=O)(=O)c2ccc(F)cc2F)CCN1C(=O)c1ccccc1CCc1ccccc1 (stereo not drawn),/,/,2,/,/,/,/
CC(C)Cn1c(N)c(C(=O)CSc2ccccc2)c(=O)n(C)c1=O,13,15,1,-6,15,/,/
CCC(=O)c1ccc(OCc2ccc(C(=O)c3ccccc3)cc2)cc1,33,65*,37*,1,24,88*,0
Oc1ccccc1-c1nnc(COc2ccccc2)o1,0,-12,4,5,3,/,/
CCOC(=O)c1c(C)[nH]c(C(=O)COC(=O)COc2ccccc2C=O)c1C,5,-4,14*,3,14,0,0
COc1ccc(C(=O)OC(C)CN2CCOCC2)cc1OC (stereo not drawn),-1,2,/,-10,15,3,0
O=C(CNC1CCCCCC1)Nc1ccc(N2CCCC2)cc1,-14,14,/,-11,17,/,/
